According to ChEMBL document CHEMBL1155348, “Synthesis and antiviral activity of beta-carboline derivatives bearing a substituted carbohydrazide at C-3 against poliovirus and herpes simplex virus (HSV-1)” (Eur J Med Chem, 2009):
Activity calls are given as the source filed them. The calls are words filed in the database; no cut-off is given here.

Legend:
[1] = test system: Enterovirus C; assay: Antiviral activity against Poliovirus infected in african green monkey Vero cells by SRB assay; type: functional, organism-based
In short: (§1)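 Screening: Vero monolayers, infected or uninfected, were treated with a range of compound concentrations. Antiviral activity was read by sulforhodamine B (SRB) staining, and EC50 was taken as the concentration giving 50% efficacy.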

[2] = test system: Human alphaherpesvirus 1; assay: Antiviral activity against HSV1 infected in african green monkey Vero cells by SRB assay; type: functional, organism-based; settings: Human alphaherpesvirus 1, Vero; in short: as §1
[3] = Cytotoxicity against african green monkey Vero cells after 72 hrs by SRB assay; type: cell-based; settings: chlorocebus sabaeus
In short: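 Uninfected Vero cells were exposed to compound for 72 h and viability was measured by SRB assay. CC50 is the concentration giving 50% cytotoxicity.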

[4] = Selectivity index, ratio of CC50 for african green monkey Vero cells to EC50 in HSV1
In short: (§2)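 SI was derived from the SRB-based CC50 in Vero cells and the SRB-based EC50 against each virus.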

[5] = Selectivity index, ratio of CC50 for african green monkey Vero cells to EC50 in Poliovirus; type: toxicity, cell-based; settings: read-out: Ratio CC50/EC50; in short: as §2
[6] = test system: Enterovirus C; assay: Antiviral activity against Poliovirus infected in 1 hr compound pretreated african green monkey Vero cells assessed as reduction of plaque formation at 0.825 uM measured after 48 to 72 hrs by virus yield inhibition assay; type: functional; parameters: scale not given: the % may be the effect or the level left
In short: (§3)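 Compound was dissolved in DMSO, diluted in serum-free DMEM and added to PBS-washed Vero monolayers for 1 h at 37 °C in 5% CO2. Unbound compound was removed and cells were washed and then infected for 1 h. Unadsorbed virus was removed, and cells were washed and overlaid with DMEM plus 0.5% carboxymethylcellulose. After 48 or 72 h, cells were fixed with formaldehyde, stained with crystal violet and plaques counted.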

[7] = test system: Enterovirus C; assay: Antiviral activity against Poliovirus infected in 1 hr compound pretreated african green monkey Vero cells assessed as reduction of plaque formation at 1.65 uM measured after 48 to 72 hrs by virus yield inhibition assay; type: functional; parameters: scale not given: the % may be the effect or the level left; in short: as §3
[8] = test system: Enterovirus C; assay: Antiviral activity against Poliovirus infected in 1 hr compound pretreated african green monkey Vero cells assessed as reduction of plaque formation at 3.3 uM measured after 48 to 72 hrs by virus yield inhibition assay; type: functional; parameters: scale not given: the % may be the effect or the level left; in short: as §3
[9] = test system: Enterovirus C; assay: Antiviral activity against Poliovirus infected in 1 hr compound pretreated african green monkey Vero cells assessed as reduction of plaque formation at 6.6 uM measured after 48 to 72 hrs by virus yield inhibition assay; type: functional; parameters: scale not given: the % may be the effect or the level left; in short: as §3
[10] = test system: Enterovirus C; assay: Antiviral activity against Poliovirus infected in african green monkey Vero cells assessed as reduction of plaque formation at 0.825 uM treated during viral infection measured after 48 to 72 hrs by virus yield inhibition assay; type: functional; parameters: scale not given: the % may be the effect or the level left
In short: (§4)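 Compound was diluted from DMSO into serum-free DMEM and added together with virus to PBS-washed Vero monolayers for 1 h at 37 °C in 5% CO2. Unadsorbed virus was removed, and cells were washed with PBS and overlaid with DMEM plus 0.5% carboxymethylcellulose. After 48 or 72 h, cells were fixed with 10% formaldehyde, stained with 0.5% crystal violet and plaques counted.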

[11] = test system: Enterovirus C; assay: Antiviral activity against Poliovirus infected in african green monkey Vero cells assessed as reduction of plaque formation at 1.65 uM treated during viral infection measured after 48 to 72 hrs by virus yield inhibition assay; type: functional; parameters: scale not given: the % may be the effect or the level left; in short: as §4
[12] = test system: Enterovirus C; assay: Antiviral activity against Poliovirus infected in african green monkey Vero cells assessed as reduction of plaque formation at 3.3 uM treated during viral infection measured after 48 to 72 hrs by virus yield inhibition assay; type: functional; parameters: scale not given: the % may be the effect or the level left; in short: as §4
[13] = test system: Enterovirus C; assay: Antiviral activity against Poliovirus infected in african green monkey Vero cells assessed as reduction of plaque formation at 6.6 uM treated during viral infection measured after 48 to 72 hrs by virus yield inhibition assay; type: functional; parameters: scale not given: the % may be the effect or the level left; in short: as §4
[14] = test system: Enterovirus C; assay: Antiviral activity against Poliovirus infected in african green monkey Vero cells assessed as reduction of plaque formation at 0.825 uM treated 1 hr after viral infection measured after 48 to 72 hrs by virus yield inhibition assay; type: functional; parameters: scale not given: the % may be the effect or the level left
In short: (§5)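 PBS-washed Vero monolayers were infected for 1 h. Unadsorbed virus was removed, cells were washed, and compound was then added at various concentrations in DMEM with 0.5% carboxymethylcellulose. After 48 or 72 h at 37 °C, cells were fixed with 10% formaldehyde, stained with 0.5% crystal violet and plaques counted.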

[15] = test system: Enterovirus C; assay: Antiviral activity against Poliovirus infected in african green monkey Vero cells assessed as reduction of plaque formation at 1.65 uM treated 1 hr after viral infection measured after 48 to 72 hrs by virus yield inhibition assay; type: functional; parameters: scale not given: the % may be the effect or the level left; in short: as §5
[16] = test system: Enterovirus C; assay: Antiviral activity against Poliovirus infected in african green monkey Vero cells assessed as reduction of plaque formation at 3.3 uM treated 1 hr after viral infection measured after 48 to 72 hrs by virus yield inhibition assay; type: functional; parameters: scale not given: the % may be the effect or the level left; in short: as §5
[17] = test system: Enterovirus C; assay: Antiviral activity against Poliovirus infected in african green monkey Vero cells assessed as reduction of plaque formation at 6.6 uM treated 1 hr after viral infection measured after 48 to 72 hrs by virus yield inhibition assay; type: functional; parameters: scale not given: the % may be the effect or the level left; in short: as §5
[18] = test system: Enterovirus C; assay: Antiviral activity against 1 hr compound pretreated Poliovirus infected in african green monkey Vero cells assessed as reduction of plaque formation at 0.825 uM after 48 to 72 hrs by virus yield inhibition assay; type: functional; parameters: scale not given: the % may be the effect or the level left
[19] = test system: Enterovirus C; assay: Antiviral activity against 1 hr compound pretreated Poliovirus infected in african green monkey Vero cells assessed as reduction of plaque formation at 1.65 uM after 48 to 72 hrs by virus yield inhibition assay; type: functional; parameters: scale not given: the % may be the effect or the level left
[20] = test system: Enterovirus C; assay: Antiviral activity against 1 hr compound pretreated Poliovirus infected in african green monkey Vero cells assessed as reduction of plaque formation at 3.3 uM after 48 to 72 hrs by virus yield inhibition assay; type: functional; parameters: scale not given: the % may be the effect or the level left
[21] = test system: Enterovirus C; assay: Antiviral activity against 1 hr compound pretreated Poliovirus infected in african green monkey Vero cells assessed as reduction of plaque formation at 6.6 uM after 48 to 72 hrs by virus yield inhibition assay; type: functional; parameters: scale not given: the % may be the effect or the level left
[22] = test system: Human alphaherpesvirus 1; assay: Antiviral activity against 1 hr compound pretreated HSV1 infected in african green monkey Vero cells assessed as inhibition of viral replication measured after 48 to 72 hrs; type: functional, organism-based
In short: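 HSV-1 was mixed with compound for 1 h before being added to Vero cells. The mixture infected the cells for 1 h at 37 °C in 5% CO2. The monolayer was washed with PBS and overlaid with DMEM containing carboxymethylcellulose. After 48 or 72 h at 37 °C, cells were fixed with 10% formaldehyde and stained with 0.5% crystal violet, and plaques were counted.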

COc1ccc(-c2nc(C(=O)N/N=C/c3ccccc3)cc3c2[nH]c2ccccc23)cc1
EC50 [1]: > 100 µM | EC50 [2]: > 100 µM

O=C(N/N=C/c1ccccc1Cl)c1cc2c([nH]c3ccccc32)c(-c2ccc(O)cc2)n1
CC50 at 72 h [3]: 29.8 µM | EC50 [1]: > 100 µM | EC50 [2]: 41.2 µM | Ratio CC50/EC50 [4]: 0.7

O=C(N/N=C/c1ccccc1Cl)c1cc2c([nH]c3ccccc32)c(-c2ccccc2)n1
EC50 [1]: > 100 µM | EC50 [2]: > 100 µM

COc1ccc(-c2nc(C(=O)N/N=C/c3ccc([N+](=O)[O-])cc3)cc3c2[nH]c2ccccc23)cc1
EC50 [1]: > 100 µM | EC50 [2]: > 100 µM

O=C(N/N=C/c1ccccc1)c1cc2c([nH]c3ccccc32)c(-c2ccc(O)cc2)n1
CC50 at 72 h [3]: 1240 µM | EC50 [1]: 1.03 µM | EC50 [2]: > 100 µM | selectivity ratio [5]: 1200

COc1ccc(/C=N/NC(=O)c2cc3c([nH]c4ccccc43)c(-c3ccc(OC)cc3)n2)cc1
EC50 [1]: > 100 µM | EC50 [2]: > 100 µM

CN(C)c1ccc(/C=N/NC(=O)c2cc3c([nH]c4ccccc43)c(-c3ccc(O)cc3)n2)cc1
CC50 at 72 h [3]: 900 µM | EC50 [1]: 2.67 µM | EC50 [2]: > 100 µM | selectivity ratio [5]: 337 | Activity [6]: 0% | Activity [7]: 0% | Activity [8]: 0% | Activity [9]: 0% | Activity [10]: 0% | Activity [11]: 0% | Activity [12]: 0% | Activity [13]: 0% | Activity [14]: 0% | Activity [15]: 32% | Activity [16]: 66.3% | Activity [17]: 88.3% | Activity [18]: 0% | Activity [19]: 0% | Activity [20]: 0% | Activity [21]: 0%

COc1ccc(/C=N/NC(=O)c2cc3c([nH]c4ccccc43)c(-c3ccc(O)cc3)n2)cc1
CC50 at 72 h [3]: 803 µM | EC50 [1]: > 100 µM | EC50 [2]: 22.9 µM | Ratio CC50/EC50 [4]: 35

O=C(N/N=C/c1ccc([N+](=O)[O-])cc1)c1cc2c([nH]c3ccccc32)c(-c2ccccc2)n1
EC50 [1]: > 100 µM | EC50 [2]: > 100 µM

CN(C)c1ccc(/C=N/NC(=O)c2cc3c([nH]c4ccccc43)c(-c3ccccc3)n2)cc1
CC50 at 72 h [3]: 1160 µM | EC50 [1]: 0.87 µM | EC50 [2]: 1.85 µM | selectivity ratio [5]: 1340 | Ratio CC50/EC50 [4]: 629.5

CN(C)c1ccc(/C=N/NC(=O)c2cc3c([nH]c4ccccc43)c(-c3cccc([N+](=O)[O-])c3)n2)cc1
CC50 at 72 h [3]: 1050 µM | EC50 [1]: > 100 µM | EC50 [2]: 73.2 µM | Ratio CC50/EC50 [4]: 14.3

COc1ccc(-c2nc(C(=O)N/N=C/c3ccc(N(C)C)cc3)cc3c2[nH]c2ccccc23)cc1
EC50 [1]: > 100 µM | EC50 [2]: > 100 µM

O=C(N/N=C/c1ccccc1)c1cc2c([nH]c3ccccc32)c(-c2ccccc2)n1
CC50 at 72 h [3]: 777 µM | EC50 [1]: 1.95 µM | EC50 [2]: > 100 µM | selectivity ratio [5]: 398

CN(C)c1ccc(/C=N/NC(=O)c2cc3c([nH]c4ccccc43)c(-c3ccc([N+](=O)[O-])cc3)n2)cc1
EC50 [1]: > 100 µM | EC50 [2]: > 100 µM

COc1ccc(/C=N/NC(=O)c2cc3c([nH]c4ccccc43)c(-c3cccc([N+](=O)[O-])c3)n2)cc1
EC50 [1]: > 100 µM | EC50 [2]: > 100 µM

COc1ccc(/C=N/NC(=O)c2cc3c([nH]c4ccccc43)c(-c3ccc([N+](=O)[O-])cc3)n2)cc1
EC50 [1]: > 100 µM | EC50 [2]: > 100 µM

COc1ccc(/C=N/NC(=O)c2cc3c([nH]c4ccccc43)c(-c3ccccc3)n2)cc1
CC50 at 72 h [3]: 1150 µM | EC50 [1]: 0.87 µM | EC50 [2]: 0.47 µM | selectivity ratio [5]: 1320 | Ratio CC50/EC50 [4]: 2446.8 | Activity [22]: inactive

O=C(N/N=C/c1ccc([N+](=O)[O-])cc1)c1cc2c([nH]c3ccccc32)c(-c2ccc(O)cc2)n1
CC50 at 72 h [3]: 200 µM | EC50 [1]: > 100 µM | EC50 [2]: 86.5 µM | Ratio CC50/EC50 [4]: 2.3

O=C(N/N=C/c1ccccc1)c1cc2c([nH]c3ccccc32)c(-c2ccc([N+](=O)[O-])cc2)n1
EC50 [1]: > 100 µM | EC50 [2]: > 100 µM
